The subject of one series is NCI-H226. In words: Antiproliferative activity against human NCI-H226 cells assessed as cell growth inhibition. The class given is functional. In a few lines: (§1)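 Cell lines screened for growth inhibition and GI₅₀ derived. Each value is the mean of 3 independent experiments.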
Another series deals with A549. The experiment in a line: Antiproliferative activity against human A549 cells assessed as cell growth inhibition. The class given is functional. A digest of the protocol:
as §1

Series [1] is described as follows: Cytotoxicity against hepatocytes (unknown origin) assessed as cell growth by MTT assay relative to control. The class given is cell-based, Hepatocyte. On the set-up: concentration or dose not given beside the values.
The subject of series [2] is K562. In words: Anticancer activity against human K562 cells assessed as cell growth inhibition at 1 uM by MTT assay relative to control. The class given is functional. To be noted: read-out: GI. In a few lines:
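K562 cells given imatinib 1 µM or test compound 1 µM alone, or imatinib 1 µM plus test compound 1 µM. Proliferation read by MTT assay and expressed as % inhibition.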

The subject of another series is MOLT-4. The experiment in a line: Antiproliferative activity against human MOLT-4 cells assessed as cell growth inhibition. The class given is functional. A digest of the protocol: as §1
A further series relates to KB. The experiment in a line: Antiproliferative activity against human KB cells assessed as cell growth inhibition. The class given is functional. A digest of the protocol: as §1
A short description of series [3]: Antiproliferative activity against human GURAV cells assessed as cell growth inhibition. The class given is functional. In a few lines:
as §1

In the next series the test system is MCF7. In words: Antiproliferative activity against human MCF7 cells assessed as cell growth inhibition. The class given is functional. In a few lines:
as §1

The subject of a further series is U-937. The experiment in a line: Antiproliferative activity against human U-937 cells assessed as cell growth inhibition. The class given is functional. In a few lines: as §1
The test system of the next series is HOP-62. The experiment in a line: Antiproliferative activity against human HOP-62 cells assessed as cell growth inhibition. The class given is functional. A digest of the protocol: as §1
The next series deals with HL-60. The experiment in a line: Antiproliferative activity against human HL-60 cells assessed as cell growth inhibition. The class given is functional. A digest of the protocol: as §1
In series [4] the test system is K562. In words: Antiproliferative activity against human K562 cells assessed as cell growth inhibition. The class given is functional. A digest of the protocol:
as §1

The subject of the next series is PC-3. The experiment in a line: Antiproliferative activity against human PC-3 cells assessed as cell growth inhibition. The class given is functional. In a few lines: as §1
For the next series, the system named is Jurkat. In words: Antiproliferative activity against human Jurkat cells assessed as cell growth inhibition. The class given is functional. In a few lines:
as §1

One may read the GI50 as the concentration at which growth is held to half of that of the control. One may read the viability as a read-out of living cells in per cent, often relative to untreated cells.

For the compound `O=C1NC(=O)/C(=C/c2ccc(OCC(=O)N3c4ccccc4Sc4ccccc43)cc2)S1`, the GI50 with NCI-H226 is 82.1 µM; with A549 it was > 100 µM. Moreover, in series [1], the viability was > 70%.
Turning to `Cc1cnc(NC(=O)COc2ccc(/C=C3\SC(=O)NC3=O)cc2)s1`, the 50% growth inhibitory concentration (GI50) in the series on NCI-H226 is 57.8 µM; in the series on A549 it was 88.7 µM. Also, in [1], the viability is > 70%.
In the same order, the values of `O=C(COc1ccc(/C=C2\SC(=O)NC2=O)cc1)Nc1nc2ccccc2s1` are 26.5 µM, 46.9 µM and > 70%.
On to `Cc1ccc(NC(=O)c2ccc(CN3CCN(C)CC3)cc2)cc1Nc1nccc(-c2cccnc2)n1` [IMATINIB], for which, in the series with K562 [2], the inhibition of growth at 1 µM was 71%.
For the compound `O=C(COc1ccc(/C=C2\SC(=O)NC2=O)cc1)Nc1c(Cl)cccc1Cl`, the GI50 is > 100 µM in the series with MOLT-4; > 100 µM in the series on KB; 56.8 µM in [3]; 61.7 µM with MCF7; 60 µM with U-937; > 100 µM with HOP-62. Further, the GI50 is 97.6 µM with HL-60, 6.7 µM in the series on K562 [4], > 100 µM in the series on PC-3 and 21.9 µM in the series with Jurkat. In addition, in series [1], the viability is > 70%.
As for `Cc1cccc(NC(=O)COc2ccc(/C=C3\SC(=O)NC3=O)cc2)n1`, the concentration for 50% growth inhibition (GI50) in the series on KB worked out at 75 µM; in series [3], 60.9 µM; with MCF7 it was 28.3 µM; in the series on HOP-62, 81.4 µM; in the series with K562 [4], 10.7 µM; with PC-3, 58.3 µM. Besides, the viability in series [1] was > 70%.
`O=C(COc1ccc(/C=C2\SC(=O)NC2=O)cc1)Nc1ccc(F)cc1`: the GI50 in the series with MOLT-4 is 53.5 µM; in the series on KB, > 100 µM; in series [3], 56.8 µM; in the series with MCF7, 54.6 µM; with U-937 it was 63.9 µM; in the series on HOP-62, 68 µM. The GI50 was 61.1 µM with HL-60, 9.6 µM in the series with K562 [4], > 100 µM with PC-3 and 59.9 µM with Jurkat. For the same compound, in series [1], the viability was > 70%.
For `O=C(COc1ccc(/C=C2\SC(=O)NC2=O)cc1)Nc1ccc(Cl)cc1`, the GI50 in the series with MOLT-4 is 42.7 µM; in the series on KB, 50.3 µM; in series [3] it was 35.6 µM; with MCF7, 51.1 µM; with U-937, 46.3 µM; with HOP-62, 36.1 µM. Further, the GI50 in the series on HL-60 is 52.4 µM; in the series with K562 [4], 7.4 µM; with PC-3, 83.4 µM; with Jurkat, > 100 µM. Also, the viability in [1] was > 70%.
As for `O=C(COc1ccc(/C=C2\SC(=O)NC2=O)cc1)Nc1cccc([N+](=O)[O-])c1`, the 50% growth inhibitory concentration (GI50) is > 100 µM with KB; 71.5 µM in [3]; 58.5 µM in the series with MCF7; > 100 µM in the series on HOP-62; 20.5 µM with K562 [4]; > 100 µM in the series with PC-3. Further, the viability in series [1] is > 70%.

Source of the values: ChEMBL document CHEMBL4665832, “Benzylidene thiazolidinediones: Synthesis, in vitro investigations of antiproliferative mechanisms and in vivo efficacy determination in combination with Imatinib” (Bioorg Med Chem Lett, 2020).
